{"source": "ChEMBL document CHEMBL4038303", "about": "“Simultaneous Drug Targeting of the Promoter MYC G-Quadruplex and BCL2 i-Motif in Diffuse Large B-Cell Lymphoma Delays Tumor Growth” (J Med Chem, 2017)", "key": {"Mus musculus [1]": {"tested_on": "Mus musculus", "experiment": "Toxicity in scid mouse xenografted with human U2932 cells assessed as survival at 10 mg/kg, ip administered for 5 consecutive days cotreated with NSC-59276 and CPA", "format": "organism-based", "settings": "in vivo", "method_in_brief": "(§1)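 SCID mice (6−8 weeks, female or male, serum immunoglobulin ≤20 μg/mL by ELISA) implanted subcutaneously in left flank with 10 × 10^6 U2932 cells in 100 μL saline; pair-matched by tumor volume; dosed ip daily for 5 days; controls received all compound diluents; tumor volume a2 × b/2; outliers by Grubbs' test; two-tailed t test with Šidák–Bonferroni correction.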"}, "Homo sapiens [2]": {"species": "Homo sapiens", "experiment": "Stabilization of c-myc G-quadruplex DNA in BCL2 and MYC translocation-positive human VAL cells assessed as potentiation of CPA-induced apoptosis by measuring increase in caspase-3 activity at 3 uM after 24 hrs in presence of NSC-59276 by AFC based fluorescence assay (reference value: 30%)"}, "Homo sapiens [3]": {"species": "Homo sapiens", "experiment": "Stabilization of c-myc G-quadruplex DNA in BCL2 translocation-positive human SUDHL4 cells assessed as potentiation of CPA-induced apoptosis by measuring increase in caspase-3 activity at 3 uM after 24 hrs in presence of NSC-59276 by AFC based fluorescence assay (reference value: 30%)"}, "Mus musculus [4]": {"tested_on": "Mus musculus", "experiment": "Toxicity in SCID mouse xenografted with human U2932 cells assessed as survival at 7.5 mg/kg, ip administered for 5 consecutive days in presence of CPA", "format": "organism-based", "settings": "in vivo", "method_in_brief": "as §1"}, "Homo sapiens [5]": {"species": "Homo sapiens", "experiment": "Binding affinity to BLC2 i-motif promoter DNA in MYC translocation-positive and BCL2 amplification-positive human U2932 cells assessed as downregulation of BLC2 mRNA levels up to 3 uM after 24 hrs by qPCR method", "method_in_brief": "(§2)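 DLBCL lines grown in RPMI with 10% FBS (SUDHL4 15% FBS) and penicillin/streptomycin. Cells exposed for 24 h to rising concentrations up to 3 μM; DMSO as vehicle control. Total RNA isolated, target mRNA measured by TaqMan real-time qPCR, normalized to TBP and expressed relative to untreated cells; triplicate experiments, two-tailed t test.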"}, "Homo sapiens [6]": {"species": "Homo sapiens", "experiment": "Binding affinity to c-myc G-quadruplex DNA in BCL2 translocation-positive human SUDHL4 cells assessed as downregulation of MYC mRNA levels at 0.25 to 3 uM after 6 hrs by qPCR method"}, "Mus musculus [7]": {"tested_on": "Mus musculus", "experiment": "Reduction in Myc mRNA level in SCID mouse xenografted with human U2932 cells at 2.5 to 5 mg/kg, ip administered for 5 consecutive days cotreated with CPA by qPCR method", "format": "functional, organism-based", "method_in_brief": "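Tumors from U2932 xenograft SCID mice given ip treatment daily for 5 days were harvested. Total RNA was taken from the same tumor preparations used for protein lysates, and MYC or BCL2 mRNA was quantified by TaqMan qPCR normalized to TBP. Comparisons were made with diluent-treated mice or CPA-only mice.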"}, "Mus musculus [8]": {"tested_on": "Mus musculus", "experiment": "Toxicity in scid mouse xenografted with human U2932 cells assessed as change in body weight at 10 mg/kg, ip administered for 5 consecutive days cotreated with NSC-59276 and CPA", "format": "organism-based", "settings": "in vivo", "method_in_brief": "as §1"}, "U2932 [9]": {"tested_on": "U2932", "experiment": "Potentiation of CPA-induced antitumor activity against human U2932 cells xenografted in SCID mouse assessed as reduction in tumor burden AUC at 5 to 7.5 mg/kg, ip for 5 days cotreated with 10 mg/kg NSC-59276 measured on day 9 to 15 post first treatment", "format": "functional, organism-based", "method_in_brief": "(§3)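 U2932 DLBCL cells (10 × 10^6 in 100 μL sterile saline, viability >91%) injected subcutaneously into left flank of SCID mice (6−8 weeks, immunoglobulin ≤20 μg/mL). Mice pair-matched by tumor volume. Drugs given ip daily for 5 days, CPA 30 mg/kg; controls received all diluents. Tumor volume = a2 × b/2 (a smallest, b largest diameter); n = 5−8; Grubbs' test for outliers.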"}, "Homo sapiens [10]": {"species": "Homo sapiens", "experiment": "Binding affinity to c-myc G-quadruplex DNA in human HT cells assessed as downregulation of MYC mRNA levels at 3 uM after 24 hrs by qPCR method", "format": "cell-based", "method_in_brief": "as §2"}, "U2932 [11]": {"tested_on": "U2932", "experiment": "Potentiation of CPA-induced antitumor activity against human U2932 cells xenografted in SCID mouse assessed as tumor growth inhibition at 7.5 mg/kg, ip for 5 days cotreated with 10 mg/kg NSC-59276 measured on day 12 post first treatment (reference value: 67%)", "format": "functional", "method_in_brief": "as §3"}, "Homo sapiens [12]": {"species": "Homo sapiens", "experiment": "Binding affinity to c-myc G-quadruplex DNA in human HT cells assessed as downregulation of MYC mRNA levels at 0.25 to 3 uM after 6 hrs by qPCR method", "format": "cell-based"}, "Homo sapiens [13]": {"species": "Homo sapiens", "experiment": "Binding affinity to c-myc G-quadruplex DNA in human VAL cells assessed as downregulation of MYC mRNA levels at 0.25 to 3 uM after 6 hrs by qPCR method", "format": "cell-based"}, "U2932 [14]": {"tested_on": "U2932", "experiment": "Potentiation of CPA-induced antitumor activity against human U2932 cells xenografted in SCID mouse assessed as reduction in tumor burden at 5 mg/kg, ip administered for 5 consecutive days measured up to 10 days post first treatement", "format": "functional, organism-based", "method_in_brief": "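SCID mice bearing subcutaneous left-flank U2932 xenografts (10 × 10^6 cells in saline), pair-matched by tumor volume. Test agent given ip daily for 5 days with 50 mg/kg CPA; diluent-treated and CPA-alone controls. Tumor volume estimated as a2 × b/2 from smallest and largest diameters. Grubbs' test for outliers; two-tailed Student's t test.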"}, "Homo sapiens [15]": {"species": "Homo sapiens", "experiment": "Binding affinity to BLC2 G-quadruplex DNA in BCL2 translocation-positive human SUDHL4 cells assessed as downregulation of BLC2 mRNA levels at 3 uM after 24 hrs by qPCR method", "method_in_brief": "as §2"}, "Homo sapiens [16]": {"species": "Homo sapiens", "experiment": "Binding affinity to c-myc G-quadruplex DNA in BCL2 and MYC translocation-positive human VAL cells assessed as downregulation of MYC protein levels up to 3 uM after 24 hrs by Western blot analysis", "method_in_brief": "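Cell lines treated 24 h with compound up to 3 μM, with untreated and DMSO-treated controls. Lysates (20 μg total protein) probed by Western blot for BCL2 or MYC with antibodies at 1:1000; actin as loading control. Blots representative of triplicate experiments.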"}, "Homo sapiens [17]": {"species": "Homo sapiens", "experiment": "Binding affinity to c-myc G-quadruplex DNA in MYC translocation-positive and BCL2 amplification-positive human U2932 cells assessed as downregulation of MYC mRNA levels up to 3 uM after 24 hrs by qPCR method relative to control", "method_in_brief": "as §2"}, "Mus musculus [18]": {"tested_on": "Mus musculus", "experiment": "Toxicity in scid mouse xenografted with human U2932 cells assessed as change in body weight at 2.5 to 5 mg/kg, ip administered for 5 consecutive days in presence of CPA", "format": "organism-based", "settings": "in vivo", "method_in_brief": "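SCID mice aged 6−8 weeks with serum Ig ≤20 μg/mL received U2932 cells (10 × 10^6 in 100 μL saline) subcutaneously in the left flank. Mice were pair-matched by tumor volume. Compound at 2.5 or 5 mg/kg with 50 mg/kg cyclophosphamide was given ip daily for 5 days. Controls received the diluents. Grubbs' test was used to exclude outliers.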"}, "HT": {"tested_on": "HT", "experiment": "Down regulation of BLC2 mRNA level in human HT cells up to 3 uM after 24 hrs by qPCR method", "format": "functional, cell-based", "method_in_brief": "as §2"}, "Mus musculus [19]": {"tested_on": "Mus musculus", "experiment": "Toxicity in scid mouse xenografted with human U2932 cells assessed as survival at 5 mg/kg, ip administered for 5 consecutive days cotreated with NSC-59276 and CPA", "format": "organism-based", "settings": "in vivo", "method_in_brief": "as §1"}}, "note": "Active and inactive are the calls of the source. No cut-off for these calls is given here."}
{"smiles": "Cc1c2ccncc2c(C)c2c1[nH]c1ccc(OCCN(C)C)cc12.Cl.Cl", "values": [{"measurement": "Activity", "setting": "Mus musculus [1]", "result": "Toxic"}, {"measurement": "Activity", "setting": "Homo sapiens [2]", "result": 100, "unit": "%"}, {"measurement": "Activity", "setting": "Homo sapiens [3]", "result": 100, "unit": "%"}, {"measurement": "Activity", "setting": "Mus musculus [4]", "result": "Non-Toxic"}, {"measurement": "Activity", "setting": "Homo sapiens [5]", "result": "inactive"}, {"measurement": "Activity", "setting": "Homo sapiens [6]", "result": "Active"}, {"measurement": "Activity", "setting": "Mus musculus [7]", "result": "Active"}, {"measurement": "Activity", "setting": "Mus musculus [8]", "result": "Toxic"}, {"measurement": "Activity", "setting": "U2932 [9]", "result": "Active"}, {"measurement": "Activity", "setting": "Homo sapiens [10]", "result": "Active"}, {"measurement": "TGI", "setting": "U2932 [11]", "result": 46, "unit": "%"}, {"measurement": "Activity", "setting": "Homo sapiens [12]", "result": "Active"}, {"measurement": "Activity", "setting": "Homo sapiens [13]", "result": "Active"}, {"measurement": "Activity", "setting": "U2932 [14]", "result": "Active"}, {"measurement": "Activity", "setting": "Homo sapiens [15]", "result": "Active"}, {"measurement": "Activity", "setting": "Homo sapiens [16]", "result": "Active"}, {"measurement": "Activity", "setting": "Homo sapiens [17]", "result": "< 90", "unit": "%"}, {"measurement": "Activity", "setting": "Mus musculus [18]", "result": "Non-Toxic"}, {"measurement": "Activity", "setting": "HT", "result": "inactive"}, {"measurement": "Activity", "setting": "Mus musculus [19]", "result": "Non-Toxic"}]}
